# Legend:
# [1] = Biodistribution of [125I]- compound in a monkey spleen. 1 hr after intravenous injection. the value expressed in%dose/organ; settings: simiiformes, in vivo
# Rattus norvegicus [2] = species: Rattus norvegicus; assay: Effect of specific activity of compound on biodistribution in rats lungs 1 hr after injection at the dose of 0.25 mg value expressed in average % dose per organ; value may range from 12.0 to 20.3; assay type: ADME, organism-based, Lung; settings: in vivo
# In short: (§1)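 Rats received an intravenous injection of the I-125 labeled diamine with added unlabeled carrier (6.25, 2.5, 0.25 or 0.025 mg per dose). At 1 h, organs were counted. Percent dose per organ came from comparing tissue radioactivity with diluted aliquots of the injected dose. Values are the average and range of 3 rats. Brain/blood ratio was taken from % dose per gram, calculated using mean organ weights (brain 1.65 g; blood 18 g).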
# [3] = Biodistribution of [125I]- compound in a monkey muscle. 1 hr after intravenous injection. the value expressed in%dose/organ; settings: simiiformes, in vivo
# Rattus norvegicus [4] = assay: Biodistribution of I-125 labeled compound in rat blood, 1 hr after intravenous injection. value expressed in average % dose per organ; value may range from 0.92 to 1.31; assay type: ADME, organism-based; settings: in vivo
# Rattus norvegicus [5] = species: Rattus norvegicus; assay: Effect of specific activity of compound on biodistribution in rats muscle 1 hr after injection at the dose of 2.5 mg value expressed in average % dose per organ; value may range from 12.7 to 18.3; assay type: ADME, organism-based, Muscle tissue; settings: in vivo
# In short: as §1
# Rattus norvegicus [6] = species: Rattus norvegicus; assay: Effect of specific activity of compound on biodistribution in rats brain 1 hr after injection at the dose of 0.25 mg value expressed in average % dose per organ; value may range from 1.76 to 1.97; assay type: ADME, organism-based; settings: in vivo
# In short: as §1
# Rattus norvegicus [7] = assay: Biodistribution of I-125 labeled compound in rat lungs, 1 hr after intravenous injection. value expressed in average % dose per organ; value may range from 10.6 to 15.1; assay type: ADME, organism-based, Lung; settings: in vivo
# [8] = Biodistribution of [125I]- compound in a monkey liver. 1 hr after intravenous injection. the value expressed in %dose/gram; settings: simiiformes, in vivo
# [9] = Biodistribution of [125I]- compound in a monkey lungs.1h after intravenous injection. the value expressed in %dose/gram; settings: simiiformes, in vivo
# Rattus norvegicus [10] = species: Rattus norvegicus; assay: Effect of specific activity of compound on biodistribution in rats heart 1 hr after injection at the dose of 2.5 mg value expressed in average % dose per organ; value may range from 0.34 to 0.42; assay type: ADME, organism-based; settings: in vivo
# In short: as §1
# [11] = Biodistribution of [125I]- compound in a monkey blood. 1 hr after intravenous injection. the value expressed in %dose/gram; settings: simiiformes, in vivo
# Rattus norvegicus [12] = species: Rattus norvegicus; assay: Effect of specific activity of compound on biodistribution in rats blood 1 hr after injection at the dose of 6.25 mg value expressed in average % dose per organ; value may range from 0.55 to 0.64; assay type: ADME, organism-based; settings: in vivo
# In short: as §1
# Rattus norvegicus [13] = species: Rattus norvegicus; assay: Effect of specific activity of compound on biodistribution in rats lungs 1 hr after injection at the dose of 6.25 mg value expressed in average % dose per organ; value may range from 2.70 to 7.70; assay type: ADME, organism-based, Lung; settings: in vivo
# In short: as §1
# Rattus norvegicus [14] = assay: Biodistribution of I-125 labeled compound in rat muscle, 1 hr after intravenous injection. value expressed in average % dose per organ; value may range from 8.99 to 14.4; assay type: ADME, organism-based, Muscle tissue; settings: in vivo
# Rattus norvegicus [15] = species: Rattus norvegicus; assay: Effect of specific activity of compound on biodistribution in rats liver 1 hr after injection at the dose of 6.25 mg value expressed in average % dose per organ; value may range from 16.5 to 17.2; assay type: ADME, organism-based; settings: in vivo
# In short: as §1
# Rattus norvegicus [16] = species: Rattus norvegicus; assay: Effect of specific activity of compound on biodistribution in rats blood 1 hr after injection at the dose of 0.025 mg value expressed in average % dose per organ; value may range from 0.84 to 0.99; assay type: ADME, organism-based; settings: in vivo
# [17] = Biodistribution of [123I]- compound in a monkey brain. 1 hr after intravenous injection. the value expressed in %dose/organ; assay type: ADME, organism-based; settings: simiiformes, in vivo
# Rattus norvegicus [18] = assay: Biodistribution of I-125 labeled compound in rat liver, 2 min after intravenous injection. value expressed in average % dose per organ; value may range from 7.90 to 10.6; assay type: ADME, organism-based; settings: in vivo
# [19] = The protein binding ability of compound was expressed in Percent free; assay type: ADME; settings: read-out: % free
# In short: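 Binding to pooled human serum was measured by equilibrium dialysis. 0.4 mL serum and 0.4 mL 0.15 M phosphate buffer, pH 7.4, were separated by a membrane, and 0.025 μCi radiolabeled diamine was added on the buffer side. Cells were rotated at 37 °C for 18 h, and aliquots from both sides were weighed and counted. % free = buffer/serum radioactivity concentration ratio × 100. The membrane was also counted.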
# [20] = Biodistribution of [125I]- compound in a monkey heart. 1 hr after intravenous injection. the value expressed in %dose/gram; settings: simiiformes, in vivo
# Rattus norvegicus [21] = species: Rattus norvegicus; assay: Effect of specific activity of compound on biodistribution in rats heart 1 hr after injection at the dose of 0.25 mg value expressed in average % dose per organ 0.69 to 0.74; assay type: ADME, organism-based; settings: in vivo
# In short: as §1
# [22] = Biodistribution of [125I]- compound in a monkey liver. 1 hr after intravenous injection. the value expressed in %dose/organ; settings: simiiformes, in vivo
# Rattus norvegicus [23] = species: Rattus norvegicus; assay: Effect of specific activity of compound on biodistribution in rats blood 1 hr after injection at the dose of 0.25 mg value expressed in average % dose per organ; value may range from 0.83 to 0.92; assay type: ADME, organism-based; settings: in vivo
# Rattus norvegicus [24] = species: Rattus norvegicus; assay: Effect of specific activity of compound on biodistribution in rats brain to blood ratio after injection at the dose of 0.025 mg value expressed in % dose per gram ratio; assay type: ADME, organism-based
# In short: as §1
# [25] = Biodistribution of [125I]- compound in a monkey spleen. 1 hr after intravenous injection. the value expressed in %dose/gram; settings: simiiformes, in vivo
# Rattus norvegicus [26] = assay: Biodistribution of I-125 labeled compound in rat heart, 1 hr after intravenous injection. value expressed in average % dose per organ; value may range from 0.97 to 1.26; assay type: ADME, organism-based; settings: in vivo
# Rattus norvegicus [27] = assay: Biodistribution of I-125 labeled compound in rat thyroid, 1 hr after intravenous injection. value expressed in average % dose per organ; value may range from 0.17 to 0.23; assay type: ADME, organism-based, Thyroid gland; settings: in vivo
# Rattus norvegicus [28] = assay: Biodistribution of I-125 labeled compound in rat blood, 2 min after intravenous injection. value expressed in average % dose per organ; value may range from 2.42 to 2.84; assay type: ADME, organism-based; settings: in vivo
# Rattus norvegicus [29] = species: Rattus norvegicus; assay: Effect of specific activity of compound on biodistribution in rats lungs 1 hr after injection at the dose of 2.5 mg value expressed in average % dose per organ; value may range from 5.89 to 8.67; assay type: ADME, organism-based, Lung; settings: in vivo
# In short: as §1
# Rattus norvegicus [30] = assay: Biodistribution of I-125 labeled compound in rat heart, 2 min after intravenous injection. value expressed in average % dose per organ; value may range from 3.03 to 3.55; assay type: ADME, organism-based; settings: in vivo
# Rattus norvegicus [31] = assay: Biodistribution of I-125 labeled compound in rat liver, 1 hr after intravenous injection. value expressed in average % dose per organ; value may range from 6.22 to 7.81; assay type: ADME, organism-based; settings: in vivo
# Rattus norvegicus [32] = assay: Biodistribution of I-125 labeled compound in rat brain to blood ratio, 2 min after intravenous injection, value expressed in % dose per gram ratio; assay type: ADME, organism-based
# In short: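 Rats given I-125 diamine iv; tissue activity at 2 min or 1 h compared with diluted injected-dose aliquots. % dose per gram approximated as % dose per organ divided by mean organ weight (brain 1.65 g; blood 18 g). Ratio taken from the per-gram values.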
structure (smiles),measurement,setting,value
Cc1cc(I)cc(CNCCCN(C)C)c1O,Dose per organ,[1],2.39%
same,Average dose per organ,Rattus norvegicus [2],15.2%
same,Dose per organ,[3],17.3%
same,Average dose per organ,Rattus norvegicus [4],1.1%
same,Average dose per organ,Rattus norvegicus [5],16.2%
same,Average dose per organ,Rattus norvegicus [6],1.84%
same,Average dose per organ,Rattus norvegicus [7],11.7%
same,Dose/g,[8],0.149%
same,Dose/g,[9],1.05%
same,Average dose per organ,Rattus norvegicus [10],0.38%
same,Dose/g,[11],0.002%
same,Average dose per organ,Rattus norvegicus [12],0.61%
same,Average dose per organ,Rattus norvegicus [13],4.5%
same,Average dose per organ,Rattus norvegicus [14],11.9%
same,Average dose per organ,Rattus norvegicus [15],16.7%
same,Average dose per organ,Rattus norvegicus [16],0.91%
same,Dose per organ,[17],3.18%
same,Average dose per organ,Rattus norvegicus [18],9.51%
same,fraction unbound,[19],0.483
same,Dose/g,[20],0.218%
same,Average dose per organ,Rattus norvegicus [21],0.72%
same,Dose per organ,[22],19.7%
same,Average dose per organ,Rattus norvegicus [23],0.88%
same,Ratio,Rattus norvegicus [24],17.6%
same,Dose/g,[25],0.267%
same,Average dose per organ,Rattus norvegicus [26],1.11%
same,Average dose per organ,Rattus norvegicus [27],0.19%
same,Average dose per organ,Rattus norvegicus [28],2.63%
same,Average dose per organ,Rattus norvegicus [29],6.87%
same,Average dose per organ,Rattus norvegicus [30],3.23%
same,Average dose per organ,Rattus norvegicus [31],7.14%
same,Ratio,Rattus norvegicus [32],7.35%
